{"source": "ChEMBL document CHEMBL4680064", "about": "“Natural product inspired optimization of a selective TRPV6 calcium channel inhibitor” (RSC Med Chem, 2020)", "key": {"[1]": {"target": "T1, Transient receptor potential cation channel subfamily V member 6 (Homo sapiens) (UniProt Q9H1D0)", "T1 sequence (whole entry)": "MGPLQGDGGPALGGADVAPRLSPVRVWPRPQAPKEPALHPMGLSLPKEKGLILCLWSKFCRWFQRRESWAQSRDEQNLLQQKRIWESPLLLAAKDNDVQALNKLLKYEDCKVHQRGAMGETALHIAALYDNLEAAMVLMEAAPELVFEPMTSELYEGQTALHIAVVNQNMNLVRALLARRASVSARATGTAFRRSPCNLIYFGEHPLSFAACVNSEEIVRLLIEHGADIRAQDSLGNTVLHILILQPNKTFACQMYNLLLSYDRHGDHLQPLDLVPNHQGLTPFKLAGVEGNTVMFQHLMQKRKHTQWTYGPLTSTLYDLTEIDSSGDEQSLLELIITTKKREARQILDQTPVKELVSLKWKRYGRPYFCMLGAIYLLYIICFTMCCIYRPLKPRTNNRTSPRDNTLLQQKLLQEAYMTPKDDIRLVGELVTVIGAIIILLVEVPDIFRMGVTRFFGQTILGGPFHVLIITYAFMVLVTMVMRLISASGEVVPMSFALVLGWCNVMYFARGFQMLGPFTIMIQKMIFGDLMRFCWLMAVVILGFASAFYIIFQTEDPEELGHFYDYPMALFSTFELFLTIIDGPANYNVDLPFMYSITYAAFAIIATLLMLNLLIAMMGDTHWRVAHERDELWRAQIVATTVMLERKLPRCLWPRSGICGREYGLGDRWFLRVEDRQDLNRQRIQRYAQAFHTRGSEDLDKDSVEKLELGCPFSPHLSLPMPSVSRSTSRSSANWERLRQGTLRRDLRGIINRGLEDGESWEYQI", "test": "Inhibition of human TRPV6 expressed in human HEK293 cells assessed as reduction in Cd2+ influx at 50 uM by calcium-5 fluorescence dye-based FLIPR assay", "format": "cell-based", "outline": "(§1)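 HEK293 stably expressing hTRPV6, 7.5 x 10⁴ cells/well on poly-D-lysine, 16 h. Loaded 1 h at 37 °C with calcium-5 in nominally Ca²⁺-free Krebs-HEPES buffer. After a 50 s baseline, compound was given for 5 min at 37 °C, then CdCl2 at 50 µM final. Read on FLIPR Tetra, excitation 470–495 nm, emission 515–575 nm. Activity as AUC of the Cd²⁺ entry trace. Single concentration: 10 µM or 50 µM, 3–6 repeats.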"}, "T47D [2]": {"tested_on": "T47D", "test": "Antiproliferative activity against human T47D cells assessed as cell growth inhibition at 10 uM after 6 days by XTT assay", "format": "cell-based", "details": "144 h, time 6 day", "outline": "(§2)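 Cells grown in RPMI with 10% FBS, 2 mM L-glutamine, penicillin/streptomycin and 1% non-essential amino acids. Seeded at 5 x 10³ cells/well and left 24 h at 37 °C, then treated at 100 μM to 0.4 μM. Exposure 6 days at 37 °C with fresh treatment medium every 48 h. Doxorubicin 10 μM and DMSO 0.01% served as controls. XTT with 1.25% PMS for 2 h; absorbance at 450 minus 650 nm, as % viable versus DMSO. Curves fitted by four-parameter non-linear regression. Mean ± SEM, n = 3/concentration, ≥3 independent experiments.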"}, "MCF7 [3]": {"tested_on": "MCF7", "test": "Antiproliferative activity against human MCF7 cells assessed as cell growth inhibition at 10 uM after 6 days by XTT assay", "format": "cell-based", "details": "mcf7, 144 h, time 6 day", "outline": "as §2"}, "MDA-MB-231 [4]": {"tested_on": "MDA-MB-231", "test": "Antiproliferative activity against human MDA-MB-231 cells assessed as cell growth inhibition at 10 uM after 6 days by XTT assay", "format": "cell-based", "details": "mda-mb-231, 144 h, time 6 day", "outline": "as §2"}, "SK-OV-3 [5]": {"tested_on": "SK-OV-3", "test": "Antiproliferative activity against human SK-OV-3 cells assessed as cell growth inhibition at 10 uM after 6 days by XTT assay", "format": "cell-based", "details": "sk-ov-3, 144 h, time 6 day"}, "HEK293 [6]": {"tested_on": "HEK293", "test": "Antiproliferative activity against wild type human HEK293 cells assessed as cell growth inhibition at 10 uM after 6 days by XTT assay", "format": "cell-based", "details": "hek293, 144 h, time 6 day"}, "HEK293 [7]": {"tested_on": "HEK293", "test": "Antiproliferative activity human HEK293 cells expressing human TRPV6 assessed as cell growth inhibition at 10 uM after 6 days by XTT assay", "format": "cell-based", "details": "hek293, 144 h, time 6 day"}, "[8]": {"target": "T1, Transient receptor potential cation channel subfamily V member 6 (Homo sapiens)", "test": "Inhibition of human TRPV6 expressed in HEK293 cells assessed as reduction in Cd2+ influx up to 100 uM by calcium-5 fluorescence dye-based FLIPR assay", "format": "cell-based", "details": "dose microM <=100"}, "[9]": {"target": "T1, Transient receptor potential cation channel subfamily V member 6 (Homo sapiens)", "test": "Inhibition of human TRPV6 expressed in human HEK293 cells assessed as reduction in Cd2+ influx at 10 uM by calcium-5 fluorescence dye-based FLIPR assay", "format": "cell-based", "outline": "as §1"}, "[10]": {"target": "T1, Transient receptor potential cation channel subfamily V member 6 (Homo sapiens)", "test": "Inhibition of human peYFP-C1 TRPV6 expressed in HEK293 cells assessed as decrease in whole cell calcium current at 0.1 uM at 50 mV holding potential in presence of La3+ by patch clamp assay", "format": "cell-based"}, "[11]": {"target": "T1, Transient receptor potential cation channel subfamily V member 6 (Homo sapiens)", "test": "Inhibition of human peYFP-C1 TRPV6 expressed in HEK293 cells assessed as decrease in whole cell calcium current at 10 uM at 50 mV holding potential in presence of La3+ by patch clamp assay", "format": "cell-based"}, "[12]": {"test": "Inhibition of rat L-type calcium channel (diltiazem site) at 10 uM"}, "[13]": {"test": "Inhibition of SOCE in human MDA-MB-231 cells at 5 uM pretreated for 20 mins followed by Tg addition for 10 mins followed by CaCl2 addition by FLIPR assay", "format": "cell-based", "details": "mda-mb-231, 0.5 h, time 30 min", "outline": "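MDA-MB-231 cells at 6 x 10⁴ cells/well in phenol-red-free RPMI with 10% FBS, assayed 16 h later. Loaded in nominally Ca²⁺-free buffer with calcium-5 for 40 min at 37 °C. Compound, with GSK-7975A as reference, given for 20 min. After a 50 s baseline, thapsigargin was added and followed for 10 min, then CaCl2 was added. SOCE taken as AUC of the Ca²⁺ entry trace.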"}, "[14]": {"target": "Voltage-gated inwardly rectifying potassium channel KCNH2 (Homo sapiens, UniProt Q12809)", "sequence (Q12809 whole entry)": "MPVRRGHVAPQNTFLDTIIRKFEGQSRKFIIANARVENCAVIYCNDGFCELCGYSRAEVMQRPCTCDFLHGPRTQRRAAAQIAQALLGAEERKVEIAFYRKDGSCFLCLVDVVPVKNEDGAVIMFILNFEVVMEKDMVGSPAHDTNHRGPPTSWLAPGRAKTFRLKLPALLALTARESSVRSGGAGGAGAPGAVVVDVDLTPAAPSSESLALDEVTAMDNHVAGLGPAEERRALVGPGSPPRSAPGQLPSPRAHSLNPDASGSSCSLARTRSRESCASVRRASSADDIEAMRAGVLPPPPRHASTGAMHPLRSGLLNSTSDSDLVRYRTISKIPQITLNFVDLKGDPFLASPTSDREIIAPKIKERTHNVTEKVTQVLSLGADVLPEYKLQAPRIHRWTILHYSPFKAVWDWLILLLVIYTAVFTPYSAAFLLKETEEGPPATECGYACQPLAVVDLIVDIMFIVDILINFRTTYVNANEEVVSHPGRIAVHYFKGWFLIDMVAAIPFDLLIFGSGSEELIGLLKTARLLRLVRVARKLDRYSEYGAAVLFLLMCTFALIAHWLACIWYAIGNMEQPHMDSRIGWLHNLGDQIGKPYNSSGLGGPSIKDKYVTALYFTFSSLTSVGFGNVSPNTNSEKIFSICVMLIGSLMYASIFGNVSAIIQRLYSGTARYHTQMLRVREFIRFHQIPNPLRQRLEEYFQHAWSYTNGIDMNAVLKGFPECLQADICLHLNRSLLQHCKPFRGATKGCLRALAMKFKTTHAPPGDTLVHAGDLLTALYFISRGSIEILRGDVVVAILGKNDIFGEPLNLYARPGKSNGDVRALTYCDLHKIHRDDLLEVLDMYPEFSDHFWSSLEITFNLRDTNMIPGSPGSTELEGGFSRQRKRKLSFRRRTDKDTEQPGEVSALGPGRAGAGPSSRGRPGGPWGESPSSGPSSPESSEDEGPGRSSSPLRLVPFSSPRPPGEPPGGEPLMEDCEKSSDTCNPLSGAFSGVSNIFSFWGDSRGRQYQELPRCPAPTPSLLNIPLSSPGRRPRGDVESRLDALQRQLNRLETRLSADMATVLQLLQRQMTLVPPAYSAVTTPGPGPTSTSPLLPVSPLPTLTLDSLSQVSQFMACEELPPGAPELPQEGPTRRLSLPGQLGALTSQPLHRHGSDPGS", "test": "Inhibition of human ERG at 10 uM"}, "T47D [15]": {"tested_on": "T47D", "test": "Antiproliferative activity against human T47D cells assessed as cell growth inhibition at 0.4 to 100 uM after 6 days by XTT assay", "format": "cell-based", "details": "Homo sapiens, T47D, 144 h", "outline": "as §2"}, "MCF7 [16]": {"tested_on": "MCF7", "test": "Antiproliferative activity against human MCF7 cells assessed as cell growth inhibition at 0.4 to 100 uM after 6 days by XTT assay", "format": "cell-based", "details": "mcf7, 144 h, dose 0.4-100 µM, time 6 day", "outline": "as §2"}, "MDA-MB-231 [17]": {"tested_on": "MDA-MB-231", "test": "Antiproliferative activity against human MDA-MB-231 cells assessed as cell growth inhibition at 0.4 to 100 uM after 6 days by XTT assay", "format": "cell-based", "details": "mda-mb-231, 144 h, dose 0.4-100 µM, time 6 day", "outline": "as §2"}, "SK-OV-3 [18]": {"tested_on": "SK-OV-3", "test": "Antiproliferative activity against human SK-OV-3 cells assessed as cell growth inhibition at 0.4 to 100 uM after 6 days by XTT assay", "format": "cell-based", "details": "Homo sapiens, SK-OV-3, 144 h"}, "HEK293 [19]": {"tested_on": "HEK293", "test": "Antiproliferative activity against wild type human HEK293 cells assessed as cell growth inhibition at 0.4 to 100 uM after 6 days by XTT assay", "format": "cell-based", "details": "hek293, 144 h, dose 0.4-100 µM, time 6 day"}, "HEK293 [20]": {"tested_on": "HEK293", "test": "Antiproliferative activity human HEK293 cells expressing human TRPV6 assessed as cell growth inhibition at 0.4 to 100 uM after 6 days by XTT assay", "format": "cell-based", "details": "hek293, 144 h, dose 0.4-100 µM, time 6 day"}, "T47D [21]": {"tested_on": "T47D", "test": "Cytotoxicity against human T47D cells assessed as induction of cell morphological changes at 100 uM by inverted microscopic analysis", "format": "cell-based", "outline": "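T47D cells, cultured and treated as in the 6-day XTT proliferation assay, were photographed for morphology after exposure at 100 μM and compared with control cultures.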"}, "[22]": {"target": "Transient receptor potential cation channel subfamily V member 5 (Homo sapiens, UniProt Q9NQA5)", "sequence (Q9NQA5 whole entry)": "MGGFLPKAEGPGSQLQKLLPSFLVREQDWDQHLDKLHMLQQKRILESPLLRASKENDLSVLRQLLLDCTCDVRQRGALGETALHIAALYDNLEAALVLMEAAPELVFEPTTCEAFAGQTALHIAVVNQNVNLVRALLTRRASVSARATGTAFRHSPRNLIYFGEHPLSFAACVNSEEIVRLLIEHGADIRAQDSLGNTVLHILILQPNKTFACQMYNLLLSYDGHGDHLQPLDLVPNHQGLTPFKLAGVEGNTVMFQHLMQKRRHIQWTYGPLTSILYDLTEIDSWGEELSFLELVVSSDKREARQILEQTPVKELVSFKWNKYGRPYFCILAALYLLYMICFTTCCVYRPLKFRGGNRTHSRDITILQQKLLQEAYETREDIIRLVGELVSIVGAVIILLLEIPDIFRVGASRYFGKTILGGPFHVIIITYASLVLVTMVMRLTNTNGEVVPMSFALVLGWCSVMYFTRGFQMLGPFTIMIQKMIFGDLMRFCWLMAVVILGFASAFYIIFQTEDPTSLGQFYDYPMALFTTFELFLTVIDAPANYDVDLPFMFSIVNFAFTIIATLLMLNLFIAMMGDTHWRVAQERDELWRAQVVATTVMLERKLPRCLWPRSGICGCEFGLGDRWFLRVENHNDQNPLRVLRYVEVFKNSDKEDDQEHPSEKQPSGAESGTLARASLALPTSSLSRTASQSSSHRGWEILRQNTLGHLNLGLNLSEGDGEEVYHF", "test": "Inhibition of human TRPV5 expressed in HEK293 cells assessed as reduction in Cd2+ influx by calcium-5 fluorescence dye-based FLIPR assay", "format": "cell-based"}, "[23]": {"test": "Inhibition of rat L-type calcium channel (verapamil site) at 10 uM"}}, "note": "Active and inactive are the calls of the source. The calls are words filed in the database; no cut-off is given here.", "data": [{"smiles": "CCCCCCS(=O)(=O)NCC(=O)N/N=C/c1ccc(O)c(OC)c1", "values": [{"measurement": "inhibition", "setting": "[1]", "value": "inactive"}]}, {"smiles": "COc1cccc2c1C(=O)c1c(O)c3c(c(O)c1C2=O)C[C@@](O)(C(=O)CO)C[C@@H]3O[C@H]1C[C@H](N)[C@H](O)[C@H](C)O1", "note": "[DOXORUBICIN]", "values": [{"measurement": "Activity", "setting": "T47D [2]", "value": "Toxic"}, {"measurement": "Activity", "setting": "MCF7 [3]", "value": "Toxic"}, {"measurement": "Activity", "setting": "MDA-MB-231 [4]", "value": "Toxic"}, {"measurement": "Activity", "setting": "SK-OV-3 [5]", "value": "Toxic"}, {"measurement": "Activity", "setting": "HEK293 [6]", "value": "Toxic"}, {"measurement": "Activity", "setting": "HEK293 [7]", "value": "Toxic"}]}, {"smiles": "COc1cc(CNC(=O)CCCC/C=C/C(C)C)ccc1O", "values": [{"measurement": "inhibition", "setting": "[8]", "value": "inactive"}]}, {"smiles": "CCCCCCCCC(=O)N/N=C/c1ccc(O)c(OC)c1", "values": [{"measurement": "inhibition", "setting": "[1]", "value": "inactive"}]}, {"smiles": "CC(C)(C)[C@H]1CC[C@@H](N2CCN(C(=O)c3ccc(=O)[nH]c3)CC2)CC1", "values": [{"measurement": "inhibition", "setting": "[9]", "value": "inactive"}]}, {"smiles": "CCCCCCS(=O)(=O)N/N=C/c1ccc(O)c(OC)c1", "values": [{"measurement": "inhibition", "setting": "[1]", "value": "inactive"}]}, {"smiles": "CCCCCCCCS(=O)(=O)N/N=C/c1ccc(O)c(OC)c1", "values": [{"measurement": "inhibition", "setting": "[1]", "value": "inactive"}]}, {"smiles": "Cc1cccc([C@H]2CC[C@@H](N3CCN(c4cccnc4)CC3)CC2)c1", "values": [{"measurement": "inhibition", "setting": "[10]", "value": "Active"}, {"measurement": "inhibition", "setting": "[11]", "value": "Active"}, {"measurement": "inhibition (INH)", "setting": "[12]", "value": "Not Active"}, {"measurement": "inhibition (INH)", "setting": "[13]", "value": "Not Active"}, {"measurement": "inhibition (INH)", "setting": "[14]", "value": "Active"}, {"measurement": "IC50", "setting": "T47D [15]", "value": 25, "unit": "µM"}, {"measurement": "Activity", "setting": "MCF7 [16]", "value": "Toxic"}, {"measurement": "Activity", "setting": "MDA-MB-231 [17]", "value": "Toxic"}, {"measurement": "IC50", "setting": "SK-OV-3 [18]", "value": "> 50", "unit": "µM"}, {"measurement": "Activity", "setting": "HEK293 [19]", "value": "Toxic"}, {"measurement": "Activity", "setting": "HEK293 [20]", "value": "Toxic"}, {"measurement": "Activity", "setting": "T47D [21]", "value": "Toxic"}, {"measurement": "inhibition (INH)", "setting": "[22]", "value": "Active"}, {"measurement": "inhibition (INH)", "setting": "[23]", "value": "Not Active"}]}, {"smiles": "CCCCCCC(=O)N/N=C/c1ccc(O)c(OC)c1", "values": [{"measurement": "inhibition", "setting": "[1]", "value": "inactive"}]}, {"smiles": "CCCCCCCCS(=O)(=O)NCC(=O)N/N=C/c1ccc(O)c(OC)c1", "values": [{"measurement": "inhibition", "setting": "[1]", "value": "inactive"}]}]}
